hERG rescue = compounds protecting human hERG from proarrhythmic drug block | activation (rescue from dofetilide block), less the hit threshold, % at 10 µM | CHO-hERG, FluxOR thallium flux, dofetilide IC70 present | Q12809 | 310,000 compounds, 0.51% hits;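 active = activation above the mean of controls blocked by dofetilide plus 5 SD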;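 also: thallium influx through hERG after potassium depolarization seen as dye fluorescence rise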
KCNK3 inh = human KCNK3 channel inhibition, primary screen; O14649; CHO-KCNK3 thallium flux, FluxOR fluorescence; stronger effect = lower value; B-score at 10 µM; 340,000 compounds, 0.84% hits; AID 602410;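 active = B-score under library mean minus 4 SD, starting fluorescence ratio at most library mean plus 5 SD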;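 also: more negative B-score means stronger inhibition of thallium flux through KCNK3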
KCNK9 inh = blocks the human KCNK9 two-pore domain potassium channel; Q9NPC2; HEK293 KCNK9, FluxOR thallium flux fluorescence; stronger effect = lower value; B-score at 10 µM; 310,000 compounds, 1.2% hits;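 active = ratio B-score over 3 SD below the library mean, with starting fluorescence within 5 SD of its mean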;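 also: negative B-score means less thallium flux so channel inhibition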
KCNQ1 inh = human KCNQ1 channel inhibition; 310,000 compounds, 1.3% hits; P51787; B-score at 10 µM; CHO-K1 KCNQ1, FluxOR thallium flux fluorescence; stronger effect = higher value; AID 2642;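 active = compounds whose thallium flux B-score, printed positive for inhibition, exceeds three library SD while starting fluorescence stays within three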;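 also: channel opened by potassium depolarization with thallium stimulus after 20 min compound exposure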
KCNQ1 pot = potentiates or activates the human KCNQ1 potassium channel; CHO-K1 KCNQ1, thallium flux FluxOR fluorescence; stronger effect = higher value; B-score at 10 µM; 310,000 compounds, 0.35% hits;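 active = fluorescence ratio B-score, a plate-corrected score, at least three library SD, with initial intensity B-score within 5 SD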
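Test system: CHO-K1 cells stably expressing KCNQ1 / Medium: assay buffer / Also added: depolarizing K+/Tl+ stimulus, K2SO4 and Tl2SO4 each 12.5 mM in 5x stock / Incubation: 90 min dye loading and 20 min compound exposure, both at room temperature / Signal: thallium influx via FluxOR fluorescence, kinetic imaging / Evaluation: B score of baseline-normalized fluorescence ratio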
KCC2 mod = KCC2 (human) Cl- transport modulation. 190,000 compounds, 2.2% hits. KCC2 cells, thallium flux FluoZin-2 fluorescence. Q9H2X9. B-score of Tl+ flux slope (higher = more flux/activation; lower = inhibition) at 10 µM;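 active = thallium flux slope and its plate-corrected score both differing from the plate sample mean at a set confidence after two filtering rounds, in either direction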;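 also: slope of fluorescence scaled to starting intensity during 10 to 20 s after thallium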
KCC2 sec1 = KCC2 (human) modulation, secondary assay. shares compounds with KCC2 mod. HEK293-KCC2, thallium flux, FluoZin2 fluorescence; stronger effect = higher value. normalised thallium flux (F/F0 slope) at 10 µM. 3,700 compounds, 15% hits. AID 1713;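 active = thallium flux slope above the same plate's solvent-only control mean plus 3 SD; inconclusive = the two replicate wells disagree; inactive = no significant difference from solvent-only control wells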
KCC2 bumet counter = thallium flux despite bumetanide block in KCC2 cells, secondary assay 3 | shares compounds with KCC2 mod | 3,700 compounds, 49% hits | normalized thallium flux at 10 µM | HEK293-KCC2 + bumetanide/ouabain, thallium flux FluoZin2; stronger effect = higher value;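 active = thallium entry rate above the same plate's blocked-transporter control wells by more than 3 SD; inconclusive = the two repeat wells disagree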;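 also: raw slope of fluorescence over initial fluorescence between 10 and 20 s after thallium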
KCC2 secondary2 = KCC2 (human) modulation, second secondary assay. normalized thallium flux at 10 µM. HEK293-KCC2, thallium flux FluoZin2 fluorescence; actives lie on both sides; F/F0 rise rate, 10–20 s post-thallium. 3,700 compounds, 23% hits. shares compounds with KCC2 mod;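 active = thallium flux slope more than 3 SD above or below the plate's solvent-only control mean, mostly below; inconclusive = the two repeat wells disagreed; inactive = no significant shift from solvent-only controls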;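 also: raw slope with 0.1% DMSO as baseline and bumetanide as block control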
HEK293 Tl flux = acts in parental HEK cells, KCC2 counter-screen | shares compounds with KCC2 mod | HEK293 parental cells, thallium flux FluoZin2, ouabain; baseline-ratio fluorescence slope, 10–20 s after thallium | thallium flux rate (normalised fluorescence) at 10 µM | 3,700 compounds, 46% hits | AID 1716;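 active = thallium flux rate significantly above the same plate's solvent-only control wells, beyond their mean plus 3 SD; inconclusive = the two replicate wells gave conflicting results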
KCC2 ouabain = confirmation of human KCC2 modulators with ouabain; shares compounds with KCC2 mod; HEK293-KCC2, thallium flux FluoZin2 fluorescence; bidirectional: low = inhibitor, high = activator; raw Tl+ flux slope (below DMSO = inhibition, above = activation) at 10 µM; 3,700 compounds, 48% hits; AID 1717;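 active = thallium flux slope beyond 3 SD from same-plate DMSO control mean in most replicates, usually higher, sometimes lower; inconclusive = repeat tests gave conflicting results; inactive = no significant difference from controls in most replicates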;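 also: slope of initial-normalized fluorescence between seconds 10 and 20 after thallium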
HEK counter2 = acts in parental HEK cells, second KCC2 counter-screen | shares compounds with KCC2 mod | HEK293 parental, thallium flux FluoZin-2 fluorescence slope | thallium flux slope at 10 µM | 3,700 compounds, 33% hits | AID 1718;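 active = thallium flux slope above the same plate's solvent-control mean plus 3 SD in both duplicate wells; inconclusive = duplicate wells that disagreed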;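 also: run without ouabain in cells lacking the KCC2 cotransporter; slope of fluorescence scaled to its starting value between 10 and 20 s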
Active calls of the source: *. Only some compounds are listed: those with a hit (about 4.1% of all), similar ones and a draw of the others.

What do the screens show for `Cc1ccc2sc(N(CCCN(C)C)C(=O)c3ccc(S(=O)(=O)N(C)C4CCCCC4)cc3)nc2c1C`?
hERG rescue: -24; KCNK3 inh: inactive; KCNK9 inh: inactive; KCNQ1 inh: inactive; KCNQ1 pot: inactive

What do the screens show for `COc1cccc(OCCNc2ccc([N+](=O)[O-])cn2)c1`?
KCNK3 inh: inactive

What do the screens show for `Cc1cccc(/C=N/n2c(-c3ccco3)n[nH]c2=S)c1`?
hERG rescue: -5; KCNK3 inh: inactive; KCNK9 inh: inactive; KCNQ1 inh: inactive; KCNQ1 pot: inactive; KCC2 mod: 17*; KCC2 sec1: 0.012*; KCC2 bumet counter: 0.068*; KCC2 secondary2: 0.031; HEK293 Tl flux: 0.016*; KCC2 ouabain: 0.04*; HEK counter2: 0.011*

How did CCOC(=O)c1sc2nc(C)[nH]c(=S)c2c1C do in these assays?
hERG rescue: 1; KCNK3 inh: inactive; KCNK9 inh: inactive; KCNQ1 inh: inactive; KCNQ1 pot: 40*; KCC2 mod: 200*; KCC2 sec1: 0.054*; KCC2 bumet counter: 0.15*; KCC2 secondary2: 0.052*; HEK293 Tl flux: 0.11*; KCC2 ouabain: 0.12*; HEK counter2: 0.05*

Results for COCC1CCN(C(=O)c2cc(COc3ccccc3SC)on2)C1 (stereo not drawn) ?
hERG rescue: -9; KCNK3 inh: inactive; KCNK9 inh: inactive; KCNQ1 inh: inactive; KCNQ1 pot: inactive

How did COc1ccc(-n2c(C)nc3c(cnn3-c3ccc(C)cc3)c2=O)cc1 do in these assays?
hERG rescue: -5; KCNK3 inh: inactive; KCNK9 inh: inactive; KCNQ1 inh: inactive; KCNQ1 pot: inactive; KCC2 mod: -0.049

Results for Cc1ccc(S(=O)(=O)N2CCCCC2)cc1NC(=S)NC(=O)c1ccco1 ?
hERG rescue: -15; KCNK3 inh: inactive; KCNK9 inh: inactive; KCNQ1 inh: inactive; KCNQ1 pot: inactive; KCC2 mod: 22*; KCC2 sec1: 0.0077; KCC2 bumet counter: 0.016*; KCC2 secondary2: 0.028; HEK293 Tl flux: 0.013*; KCC2 ouabain: inconclusive; HEK counter2: inconclusive

How did Cc1ccc(C(=O)O)cc1NC(=O)CSc1ncnc2sc3c(c12)CCC3 do in these assays?
hERG rescue: -12; KCNK3 inh: inactive; KCNK9 inh: inactive; KCNQ1 inh: inactive; KCNQ1 pot: inactive; KCC2 mod: 10*; KCC2 sec1: 0.0069; KCC2 bumet counter: 0.016*; KCC2 secondary2: 0.036; HEK293 Tl flux: 0.017*; KCC2 ouabain: 0.025*; HEK counter2: 0.018*

How did CC(=O)Nc1ccc(/C=C2\Sc3ccccc3C2=O)cc1 do in these assays?
hERG rescue: -7; KCNK3 inh: inactive; KCNK9 inh: inactive; KCNQ1 inh: inactive; KCNQ1 pot: inactive; KCC2 mod: -0.97
